Experiments:
[1] = test system: MDA-MB-231; assay: Antiproliferative activity against human MDA-MB-231 cells after 24 hrs by MTT assay; assay type: functional, cell-based; details: MDA-MB-231, 24 h
[2] = test system: MDA-MB-231; assay: Antiproliferative activity against human MDA-MB-231 cells after 24 hrs by MTT assay relative to control; assay type: functional
How it was run: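 MDA-MB-231 cells kept in DMEM with 10% FBS at 37°C, 5% CO2. Seeded at 5×10^3 cells/well and left 24 h, then exposed to compounds at 0.078-10 µM for 24 h. 0.1% DMSO served as the vehicle control. MTT added for 4 h, formazan dissolved in DMSO, absorbance read at 570 nm. IC50 derived. Each run in triplicate, repeated at least three times.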

[3] = molecular target: T1, Glutaminase kidney isoform, mitochondrial (Homo sapiens) (UniProt O94925); assay: Inhibition of human GLS1 at 10 uM relative to control
T1 sequence (whole entry): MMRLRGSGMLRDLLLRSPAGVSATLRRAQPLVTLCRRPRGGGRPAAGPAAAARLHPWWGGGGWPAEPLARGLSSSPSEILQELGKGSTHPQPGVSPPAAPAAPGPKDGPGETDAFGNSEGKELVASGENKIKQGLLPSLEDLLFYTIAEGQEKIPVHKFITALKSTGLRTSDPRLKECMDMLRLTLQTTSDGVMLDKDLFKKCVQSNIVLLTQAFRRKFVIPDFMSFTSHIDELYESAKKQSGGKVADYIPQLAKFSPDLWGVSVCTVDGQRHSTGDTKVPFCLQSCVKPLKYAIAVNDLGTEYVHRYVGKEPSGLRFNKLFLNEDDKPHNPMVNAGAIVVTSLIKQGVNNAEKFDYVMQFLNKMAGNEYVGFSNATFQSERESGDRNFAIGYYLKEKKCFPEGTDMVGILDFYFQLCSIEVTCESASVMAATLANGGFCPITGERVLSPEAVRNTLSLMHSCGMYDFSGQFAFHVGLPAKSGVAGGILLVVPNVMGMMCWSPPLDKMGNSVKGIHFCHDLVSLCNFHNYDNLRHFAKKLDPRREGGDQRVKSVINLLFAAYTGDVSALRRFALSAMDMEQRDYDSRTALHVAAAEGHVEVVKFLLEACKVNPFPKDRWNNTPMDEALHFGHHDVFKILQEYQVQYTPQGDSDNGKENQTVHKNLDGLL
How it was run: (§1)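 Human GLS1 hydrolase activity measured with a commercial GLS1 inhibitor screening kit, following the manufacturer's protocol. Single-point screening was run at 10 μM.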

[4] = molecular target: T2, Glutaminase kidney isoform, mitochondrial (Homo sapiens, UniProt O94925); assay: Inhibition of human GLS1; how it was run: as §1
T2 sequence (O94925 whole entry): T1 sequence (whole entry)

Row | SMILES | IC50 [1] [nM] | inhibition [3] [%] | IC50 [4] [nM] | inhibition (INH) [2] [%]
1 | CC(=O)O[C@H]1C=C([C@H](C)[C@H]2CC(C)=C(C)C(=O)O2)[C@@]2(C)CC[C@H]3[C@@H](C[C@H]4O[C@]45[C@@H](O)C=CC(=O)[C@]35C)[C@@]12O | 6340 | 41.4 | 18200 | 74.7
2 | CC(=O)O[C@H]1C=C([C@H](C)[C@H]2CC(C)=C(C)C(=O)O2)[C@@]2(C)CC[C@H]3[C@@H](C[C@H]4O[C@]45[C@@H](OC(=O)CCC(=O)Nc4nc6ccccc6s4)C=CC(=O)[C@]35C)[C@@]12O | 3500 | < 50 |  | 79.5
3 | CC(=O)O[C@H]1C=C([C@H](C)[C@H]2CC(C)=C(C)C(=O)O2)[C@@]2(C)CC[C@H]3[C@@H](C[C@H]4O[C@]45[C@@H](OC(=O)CCCC(=O)Nc4ccc(F)cc4)C=CC(=O)[C@]35C)[C@@]12O | 490 | < 50 |  | 95.4
4 | CC(=O)O[C@H]1C=C([C@H](C)[C@H]2CC(C)=C(C)C(=O)O2)[C@@]2(C)CC[C@H]3[C@@H](C[C@H]4O[C@]45[C@@H](OC(=O)CCCC(=O)Nc4nc6ccccc6s4)C=CC(=O)[C@]35C)[C@@]12O | 670 | < 50 |  | 94.1
5 | CC(=O)O[C@H]1C=C([C@H](C)[C@H]2CC(C)=C(C)C(=O)O2)[C@@]2(C)CC[C@H]3[C@@H](C[C@H]4O[C@]45[C@@H](OC(=O)CCC(=O)Nc4ccc(N6CCOCC6)c(F)c4)C=CC(=O)[C@]35C)[C@@]12O | 1660 | 53.5 |  | 80.9
6 | CC(=O)O[C@H]1C=C([C@H](C)[C@H]2CC(C)=C(C)C(=O)O2)[C@@]2(C)CC[C@H]3[C@@H](C[C@H]4O[C@]45[C@@H](OC(=O)CCC(=O)Nc4nncs4)C=CC(=O)[C@]35C)[C@@]12O | 8070 | < 50 |  | 77.5
7 | CC(=O)O[C@H]1C=C([C@H](C)[C@H]2CC(C)=C(C)C(=O)O2)[C@@]2(C)CC[C@H]3[C@@H](C[C@H]4O[C@]45[C@@H](OC(=O)CCCC(=O)Nc4nncs4)C=CC(=O)[C@]35C)[C@@]12O | 2170 | < 50 |  | 71.6
8 | O=C(Cc1ccccc1)Nc1nnc(CCSCCc2nnc(NC(=O)Cc3ccccc3)s2)s1 | 9080 |  |  | 68.5
9 | CC(=O)O[C@H]1C=C([C@H](C)[C@H]2CC(C)=C(C)C(=O)O2)[C@@]2(C)CC[C@H]3[C@@H](C[C@H]4O[C@]45[C@@H](OC(=O)CCCC(=O)Nc4ccc(N6CCOCC6)c(F)c4)C(Nc4ccc(N6CCOCC6)c(F)c4)CC(=O)[C@]35C)[C@@]12O (stereo partly specified) | > 50000 | < 50 |  | 0
10 | CC(=O)O[C@H]1C=C([C@H](C)[C@H]2CC(C)=C(C)C(=O)O2)[C@@]2(C)CC[C@H]3[C@@H](C[C@H]4O[C@]45[C@@H](OC(=O)CCC(=O)O)C=CC(=O)[C@]35C)[C@@]12O | > 50000 | < 50 |  | 
11 | CC(=O)O[C@H]1C=C([C@H](C)[C@H]2CC(C)=C(C)C(=O)O2)[C@@]2(C)CC[C@H]3[C@@H](C[C@H]4O[C@]45[C@@H](OC(=O)CCC(=O)Nc4nccs4)C=CC(=O)[C@]35C)[C@@]12O | 2060 | < 50 |  | 79.6
12 | CC(=O)O[C@H]1C=C([C@H](C)[C@H]2CC(C)=C(C)C(=O)O2)[C@@]2(C)CC[C@H]3[C@@H](C[C@H]4O[C@]45[C@@H](OC(=O)CCCC(=O)O)C=CC(=O)[C@]35C)[C@@]12O | > 50000 | < 50 |  | 
13 | CC(=O)O[C@H]1C=C([C@H](C)[C@H]2CC(C)=C(C)C(=O)O2)[C@@]2(C)CC[C@H]3[C@@H](C[C@H]4O[C@]45[C@@H](OC(=O)/C=C/C(=O)O)C=CC(=O)[C@]35C)[C@@]12O | > 50000 | < 50 |  | 
14 | CC(=O)O[C@H]1C=C([C@H](C)[C@H]2CC(C)=C(C)C(=O)O2)[C@@]2(C)CC[C@H]3[C@@H](C[C@H]4O[C@]45[C@@H](OC(=O)CCCC(=O)Nc4nccs4)C=CC(=O)[C@]35C)[C@@]12O | 1000 | < 50 |  | 84.8

Further lines, with some results ahead:

Row | IC50 [1] [nM] | inhibition [3] [%] | IC50 [4] [nM] | SMILES | inhibition (INH) [2] [%]
15 | 1070 | 51.8 |  | CC(=O)O[C@H]1C=C([C@H](C)[C@H]2CC(C)=C(C)C(=O)O2)[C@@]2(C)CC[C@H]3[C@@H](C[C@H]4O[C@]45[C@@H](OC(=O)CCCC(=O)Nc4ccc(N(C)C)cc4)C=CC(=O)[C@]35C)[C@@]12O | 92.6
16 | 790 | 51.6 |  | COc1ccc(NC(=O)/C=C/C(=O)O[C@H]2C=CC(=O)[C@]3(C)[C@H]4CC[C@]5(C)C([C@H](C)[C@H]6CC(C)=C(C)C(=O)O6)=C[C@H](OC(C)=O)[C@]5(O)[C@@H]4C[C@H]4O[C@]243)cc1 | 94.1
17 | 440 | 56.3 |  | COc1ccc(NC(=O)CCCC(=O)O[C@H]2C=CC(=O)[C@]3(C)[C@H]4CC[C@]5(C)C([C@H](C)[C@H]6CC(C)=C(C)C(=O)O6)=C[C@H](OC(C)=O)[C@]5(O)[C@@H]4C[C@H]4O[C@]243)cc1 | 92.9
18 | 1830 | < 50 |  | CC(=O)O[C@H]1C=C([C@H](C)[C@H]2CC(C)=C(C)C(=O)O2)[C@@]2(C)CC[C@H]3[C@@H](C[C@H]4O[C@]45[C@@H](OC(=O)/C=C/C(=O)Nc4nccs4)C=CC(=O)[C@]35C)[C@@]12O | 88.4
19 | 1620 | < 50 |  | CC(=O)O[C@H]1C=C([C@H](C)[C@H]2CC(C)=C(C)C(=O)O2)[C@@]2(C)CC[C@H]3[C@@H](C[C@H]4O[C@]45[C@@H](OC(=O)CCC(=O)Nc4ccc(N(C)C)cc4)C=CC(=O)[C@]35C)[C@@]12O | 83.3
20 | 1560 | < 50 |  | CC(=O)O[C@H]1C=C([C@H](C)[C@H]2CC(C)=C(C)C(=O)O2)[C@@]2(C)CC[C@H]3[C@@H](C[C@H]4O[C@]45[C@@H](OC(=O)/C=C/C(=O)Nc4ccc(N(C)C)cc4)C=CC(=O)[C@]35C)[C@@]12O | 72.1
21 | > 50000 | < 50 |  | COc1ccc(NC(=O)CCCC(=O)O[C@H]2C(Nc3ccc(OC)cc3)CC(=O)[C@]3(C)[C@H]4CC[C@]5(C)C([C@H](C)[C@H]6CC(C)=C(C)C(=O)O6)=C[C@H](OC(C)=O)[C@]5(O)[C@@H]4C[C@H]4O[C@@]423)cc1 (stereo partly specified) | 0
22 | 1380 | 52.4 |  | CC(=O)O[C@H]1C=C([C@H](C)[C@H]2CC(C)=C(C)C(=O)O2)[C@@]2(C)CC[C@H]3[C@@H](C[C@H]4O[C@]45[C@@H](OC(=O)/C=C/C(=O)Nc4ccc(N6CCOCC6)c(F)c4)C=CC(=O)[C@]35C)[C@@]12O | 90.8
23 | 1020 | < 50 |  | COc1ccc(NC(=O)CCC(=O)O[C@H]2C=CC(=O)[C@]3(C)[C@H]4CC[C@]5(C)C([C@H](C)[C@H]6CC(C)=C(C)C(=O)O6)=C[C@H](OC(C)=O)[C@]5(O)[C@@H]4C[C@H]4O[C@]243)cc1 | 82.9
24 | > 50000 | < 50 |  | COc1ccc(NC(=O)CCC(=O)O[C@H]2C(Nc3ccc(OC)cc3)CC(=O)[C@]3(C)[C@H]4CC[C@]5(C)C([C@H](C)[C@H]6CC(C)=C(C)C(=O)O6)=C[C@H](OC(C)=O)[C@]5(O)[C@@H]4C[C@H]4O[C@@]423)cc1 (stereo partly specified) | 0
25 | 1870 | < 50 |  | CC(=O)O[C@H]1C=C([C@H](C)[C@H]2CC(C)=C(C)C(=O)O2)[C@@]2(C)CC[C@H]3[C@@H](C[C@H]4O[C@]45[C@@H](OC(=O)CCC(=O)Nc4ccc(F)cc4)C=CC(=O)[C@]35C)[C@@]12O | 80.4
26 | 1320 | < 50 |  | CC(=O)O[C@H]1C=C([C@H](C)[C@H]2CC(C)=C(C)C(=O)O2)[C@@]2(C)CC[C@H]3[C@@H](C[C@H]4O[C@]45[C@@H](OC(=O)/C=C/C(=O)Nc4ccc(F)cc4)C=CC(=O)[C@]35C)[C@@]12O | 88.9
27 | > 50000 | < 50 |  | COc1ccc(NC(=O)/C=C/C(=O)O[C@H]2C(Nc3ccc(OC)cc3)CC(=O)[C@]3(C)[C@H]4CC[C@]5(C)C([C@H](C)[C@H]6CC(C)=C(C)C(=O)O6)=C[C@H](OC(C)=O)[C@]5(O)[C@@H]4C[C@H]4O[C@@]423)cc1 (stereo partly specified) | 0
28 | > 50000 | < 50 |  | CC(=O)O[C@H]1C=C([C@H](C)[C@H]2CC(C)=C(C)C(=O)O2)[C@@]2(C)CC[C@H]3[C@@H](C[C@H]4O[C@]45[C@@H](OC(=O)/C=C/C(=O)Nc4nc6ccccc6s4)C=CC(=O)[C@]35C)[C@@]12O | 0
